Rows were chosen to be rich in hits. Some 3.5% of all compounds tested hit in one or more screens of this group.
MrgX1 antag: human MrgX1 receptor antagonism, primary screen. Q96LB2. MRGX1-HEK293 calcium flux, Fluo-4, BAM8-22 antagonism; hits give low values. B-score at 10 µM. 310,000 compounds, 1.3% hits. AID 588676;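 active = calcium-response B-score plate-corrected more than 3 library SD below zero, starting fluorescence within 5 deviations, no agonist response on first addition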;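 note: peak minus trough fluorescence over baseline after final BAM8-22 challenge near maximal dose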
Target sequence (Q96LB2 whole entry, looked up): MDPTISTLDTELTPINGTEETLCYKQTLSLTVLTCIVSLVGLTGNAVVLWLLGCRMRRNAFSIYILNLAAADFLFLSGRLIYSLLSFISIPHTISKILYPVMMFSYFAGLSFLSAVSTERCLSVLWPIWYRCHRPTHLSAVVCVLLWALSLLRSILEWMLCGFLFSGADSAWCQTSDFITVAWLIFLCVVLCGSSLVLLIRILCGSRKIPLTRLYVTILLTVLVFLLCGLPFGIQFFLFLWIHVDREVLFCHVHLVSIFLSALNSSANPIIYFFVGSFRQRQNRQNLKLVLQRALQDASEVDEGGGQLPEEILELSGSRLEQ
RGS4 act: RGS4 potentiation or activation | HEK293 M3R/inducible RGS4, carbachol calcium flux Fluo4; hits give low values | B-score at 10 µM | 310,000 compounds, 0.92% hits;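 active = B-score of the integrated calcium signal more than 4 SD below the library mean, with starting fluorescence not abnormally high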;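 note: negative B-score means reduced calcium response which marks RGS4 activation or potentiation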
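System – HEK293 FlpIn-TREx cells, stable M3R, doxycycline-inducible RGS4 · Reagent – ECmax carbachol challenge · Times – compound preincubation 20 min at room temperature before agonist · Technique – Fluo4 fluorescence kinetic imaging of calcium · Measure – B score of integrated Fluo4 ratio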
RGS4 inh: inhibitors of human RGS4. P49798. HEK293 M3R/RGS4 inducible, Fluo-4 calcium flux; hits give high values; triggered by carbachol at its EC20. B-score at 10 µM. 310,000 compounds, 0.45% hits. AID 463165;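 active = B-score, a plate-corrected calcium signal, over three deviations above library mean, with baseline fluorescence within five deviations of library mean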;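 note: RGS4 expression induced by doxycycline in cells with stable M3 receptor; B-score is computed from the integrated fluorescence ratio over baseline after carbachol; higher B-score means a larger calcium signal and so more RGS4 inhibition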
Target sequence (P49798 whole entry, looked up): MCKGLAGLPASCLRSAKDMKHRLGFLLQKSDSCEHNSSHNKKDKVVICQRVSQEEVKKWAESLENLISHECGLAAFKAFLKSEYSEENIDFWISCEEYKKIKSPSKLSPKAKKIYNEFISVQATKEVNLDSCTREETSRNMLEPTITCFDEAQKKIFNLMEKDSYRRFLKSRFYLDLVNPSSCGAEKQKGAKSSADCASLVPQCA
MrgX1 agonist: activates human MrgX1 receptor signaling; MrgX1-HEK293 cells, Fluo-4 calcium fluorescence, agonist mode; hits give high values; Q96LB2; 310,000 compounds, 0.44% hits; B-score at 10 µM;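 active = calcium response B-score plate-corrected fluorescence ratio at least 3 library SD, with starting fluorescence B-score inside 5 SD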
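Assay system: stable human MrgX1 HEK293 cell line. Quantity: 15,000 cells per well. Schedule: cells plated overnight, dye loaded 0.5 h 37 °C, 0.5 h room temperature. Detection: Fluo-4 NW calcium-flux fluorescence, kinetic read. Read-out basis: peak-minus-minimum fluorescence over baseline, converted to B scores. Control set: positive and negative control wells on each plate.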
MrgX1 PAM: allosterically activates human MrgX1 receptor signaling; Q96LB2; MrgX1-HEK293, Fluo-4 calcium flux, FDSS; hits give high values; B-score at 10 µM; 310,000 compounds, 0.63% hits;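 active = plate-corrected calcium response at least 3 library SD above typical, normal starting fluorescence, not activating the receptor alone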;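 note: compound read alongside a low EC10 to EC30 dose of BAM8-22 agonist; peak minus trough fluorescence over baseline measured at the second addition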
RGS4 block valid: validation of RGS4 inhibitors | shares compounds with RGS4 inh | HEK293 M3R/RGS4, carbachol calcium Fluo-4 fluorescence; carbachol added at its EC20; 0 = buffer wells, 100 = carbachol control | calcium response, % at 10 µM | 1,700 compounds, 65% hits | AID 492999;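 active = duplicate-averaged calcium response above the buffer-only control mean plus 5 SD of those controls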;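 note: integrated fluorescence ratio F max minus min over baseline F0; higher response in RGS4-induced cells means RGS4 inhibition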
RGS4 uninduced: non-induced cell nonspecific activity of RGS4 inhibitors | HEK293 M3R non-induced, carbachol calcium Fluo-4; submaximal (EC20) carbachol stimulus; buffer wells 0%, carbachol control wells 100% | activity (percent), % at 10 µM | shares compounds with RGS4 inh | 1,900 compounds, 20% hits; call rule not given here;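 note: RGS4 induction absent so cells express M3R without RGS4; higher means more calcium signal and flags a non-specific hit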
M3R basal Ca ctr: signal in non-induced cells without carbachol, RGS4 inhibitor counter-screen | shares compounds with RGS4 inh | HEK293 M3R/RGS4 non-induced, Fluo-4 calcium, no carbachol; normalised: buffer wells 0%, carbachol wells 100% | calcium response (agonist-mode artifact), % at 10 µM | 1,900 compounds, 22% hits | AID 493001;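 active = duplicate-averaged calcium rise in uninduced cells above buffer wells' mean plus 5 SD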
MrgX1 ag confirm: human MrgX1 agonism, re-confirmation screen; shares compounds with MrgX1 agonist; MrgX1-HEK293, Fluo-4 calcium fluorescence, FDSS; activation, % at 10 µM; 600 compounds, 78% hits;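 active = calcium signal rise, corrected for plate position, at least 3 library SD high, with starting brightness within 5 such deviations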
HEK293 Ca flux: counter-screen for MrgX1 antagonists: effect in parental HEK293 cells | shares compounds with MrgX1 antag | AID 624111 | Fluo-4 calcium fluorescence, FDSS | 4,000 compounds, 2% hits | fluorescence ratio F(max-min)/F0 at 10 µM;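 active = duplicate-averaged calcium fluorescence ratio at least three times the standard deviation of buffer wells, a nonspecific response in parental cells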
HEK293 Ca counter: activity in parental HEK293 cells without MrgX1; shares compounds with MrgX1 antag; parental HEK293 calcium flux, Fluo-4 fluorescence ratio; hits give high values; fluorescence ratio F(max-min)/F0 at 10 µM; 4,000 compounds, 0.4% hits; AID 624114;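 active = calcium fluorescence ratio, averaged over duplicates, at least 3 SD of the buffer-well ratio, meaning a nonspecific response in receptor-free cells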;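 note: untransfected parental HEK293 lacking MrgX1 used as counterscreen for MrgX1 allosteric activators; fluorescence change taken during the second addition on a kinetic imager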
HEK293 Ca cntr2: MrgX1 activator counter-screen hit in parental HEK293 cells; fluorescence ratio F(max-min)/F0 at 10 µM; 4,000 compounds, 8.7% hits; shares compounds with MrgX1 antag; Fluo-4 calcium fluorescence (FDSS); hits give high values;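 active = calcium fluorescence ratio at least three times the spread of buffer wells, meaning a non-specific response in parental cells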
Numbers without * were called inactive.

For O=C(Cn1ccc(C(F)(F)F)n1)N=Nc1c(O)[nH]c2ccccc12 the results were MrgX1 antag inactive, RGS4 act inactive, RGS4 inh inactive, MrgX1 agonist inactive, MrgX1 PAM inactive, RGS4 uninduced inactive and M3R basal Ca ctr inactive.
`COc1ccc(C2C(C#N)=C(N)Oc3cc(O)ccc32)cc1C` (centres undefined) gave MrgX1 antag inactive, RGS4 act inactive, RGS4 inh inactive, MrgX1 agonist inactive, MrgX1 PAM inactive, RGS4 uninduced 31%* and M3R basal Ca ctr 21%*.
For C=CCn1c(=N)c(S(=O)(=O)c2ccc(C)c(C)c2)cc2c(=O)n3ccccc3nc21 the results were MrgX1 antag inactive, RGS4 act inactive, RGS4 inh inactive, MrgX1 agonist inactive and MrgX1 PAM inactive.
For COc1ccc(S(=O)(=O)n2nc(-c3cc(OC)c(OC)c(OC)c3)cc2N)cc1OC the results were MrgX1 antag inactive, MrgX1 agonist inactive and MrgX1 PAM inactive.
`O=C(c1ccccc1)c1ccc(NCCCn2ccnc2)c([N+](=O)[O-])c1` gave MrgX1 antag inactive, RGS4 act inactive, RGS4 inh inactive, MrgX1 agonist inactive and MrgX1 PAM inactive.
O=C(Nc1ccc(Oc2ccc(NC(=O)C3CCCO3)cc2)cc1)C1CCCO1 (centres undefined) was read as MrgX1 antag inactive, RGS4 act inactive, RGS4 inh inactive, MrgX1 agonist inactive and MrgX1 PAM inactive.
Screening CCOC(=O)c1ccc(Cl)c(NC(=O)c2ccc(-c3ccccc3)cc2)c1 returned MrgX1 antag inactive, RGS4 act inactive, RGS4 inh inactive, MrgX1 agonist inactive and MrgX1 PAM inactive.
`COC(=O)C1C(=O)c2c(C)noc2CC1(C)C` (centres undefined) gave MrgX1 antag inactive, RGS4 act inactive, RGS4 inh inactive, MrgX1 agonist inactive and MrgX1 PAM inactive.
COc1ccc(CS(=O)(=O)/C(Cl)=C(/Cl)C(=O)Nc2ccc(OC)nc2)cc1 was read as MrgX1 antag inactive, RGS4 act inactive, RGS4 inh 13*, MrgX1 agonist 47*, MrgX1 PAM inactive, RGS4 block valid 57%*, RGS4 uninduced 32%*, M3R basal Ca ctr 12%*, MrgX1 ag confirm 191%*, HEK293 Ca flux inactive, HEK293 Ca counter inactive and HEK293 Ca cntr2 inactive.
COc1ccc(C(=O)CCS(=O)(=O)c2ccc(F)cc2)cc1OC was read as MrgX1 antag inactive, RGS4 act inactive, RGS4 inh 36*, MrgX1 agonist 31*, MrgX1 PAM inactive, RGS4 block valid 168%*, RGS4 uninduced 28%*, M3R basal Ca ctr 15%*, MrgX1 ag confirm 141%*, HEK293 Ca flux inactive, HEK293 Ca counter inactive and HEK293 Ca cntr2 inactive.
For CC(C)NC(=O)Cn1cc(C(=O)C2CC2)c2ccccc21 the results were MrgX1 antag inactive, RGS4 act inactive, RGS4 inh inactive, MrgX1 agonist inactive and MrgX1 PAM inactive.
COC(=O)CC1COc2ccccc2N1C(=O)c1ccc(OC)cc1 (centres undefined) was read as MrgX1 antag inactive, RGS4 act inactive, RGS4 inh inactive, MrgX1 agonist inactive and MrgX1 PAM inactive.
Screening COc1ccc(CC(NC(C)=O)C(=O)NC2CCN(S(=O)(=O)c3ccccc3)CC2)c(OC)c1 (centres undefined) returned MrgX1 antag inactive, RGS4 act inactive, RGS4 inh inactive, MrgX1 agonist inactive, MrgX1 PAM inactive, RGS4 uninduced inactive and M3R basal Ca ctr inactive.
CCN(C#N)c1nc(NC(C)C)nc(NC(C)(C)C)n1 was read as MrgX1 antag inactive, RGS4 act inactive, RGS4 inh 5.1*, MrgX1 agonist inactive, MrgX1 PAM inactive, RGS4 block valid 7.0%*, RGS4 uninduced inactive and M3R basal Ca ctr inactive.
For O=C(Cc1cccs1)N1CCC(c2nc3c(nnn3Cc3ccccc3)c(=O)[nH]2)CC1 the results were MrgX1 antag inactive, RGS4 act inactive, RGS4 inh inactive, MrgX1 agonist inactive, MrgX1 PAM inactive, RGS4 block valid inactive, RGS4 uninduced inactive and M3R basal Ca ctr inactive.
Screening Cc1ccc(CSCc2ccc(C(=O)O)o2)cc1 returned MrgX1 antag inactive, RGS4 act inactive, RGS4 inh 5*, MrgX1 agonist inactive, MrgX1 PAM inactive, RGS4 block valid inactive, RGS4 uninduced inactive and M3R basal Ca ctr inactive.
For CC/C(=N/NC(=O)c1ccccc1O)c1c(C)[nH]n(-c2ccccc2)c1=O the results were MrgX1 antag inactive, RGS4 act inactive, RGS4 inh inactive, MrgX1 agonist inactive and MrgX1 PAM inactive.
Screening Cc1c(Cl)ccc2c1NC(=O)[C@]21N[C@@H](Cc2ccccc2)[C@H]2C(=O)N(c3ccc(F)cc3)C(=O)[C@H]21 returned MrgX1 antag inactive, RGS4 act inactive, RGS4 inh 4.9*, MrgX1 agonist 27*, MrgX1 PAM inactive, RGS4 block valid 27%*, RGS4 uninduced inactive, M3R basal Ca ctr 20%*, MrgX1 ag confirm inactive, HEK293 Ca flux inactive, HEK293 Ca counter inactive and HEK293 Ca cntr2 inactive.

From PubChem
